Values after ≈ are worked out from the molar mass of the structure shown.
Experiments:
Blumeria hordei = assay: Fungicidal activity against Blumeria graminis f. sp. hordei infested first-leaf stage of barley seedlings assessed as growth inhibition applied as spray after 10 days under green house conditions; assay type: functional; conditions: 240 h
Rhizoctonia solani = assay: Fungicidal activity against Rhizoctonia solani assessed as mycelial growth inhibition after 3 days; assay type: functional, organism-based
Outline: (§1)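 Mycelial agar discs (4 mm) placed on potato dextrose agar plates containing test compound and incubated at 25 °C. Pyricularia oryzae was incubated for 7 d and Rhizoctonia solani for 3 d.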

Pyricularia grisea = assay: Fungicidal activity against Magnaporthe oryzae assessed as mycelial growth inhibition after 7 days; assay type: functional, organism-based, Pyricularia oryzae; outline: as §1

Row | Compound | MIC (Blumeria hordei) [µg/mL] | IC50 (Rhizoctonia solani) [ppm] | IC50 (Pyricularia grisea) [ppm]
1 | C[Si](C)(C)CCC(O)(Cn1cncn1)c1ccc(F)cc1F (configuration not stated) | 0.3 (≈ 0.922 µM) | 0.12 | 3.1
2 | C[Si](C)(C)CCC(O)(Cn1cncn1)c1ccc(Cl)cc1Cl (configuration not stated) | 0.3 (≈ 0.837 µM) | 0.05 | 2.57
3 | C[Si](C)(C)CCC(O)(Cn1cncn1)c1ccc(Br)cc1 (configuration not stated) | 3 (≈ 8.14 µM) | > 1 | > 10
4 | C[Si](C)(C)CCCC(O)(Cn1cncn1)c1ccc(Cl)cc1 (configuration not stated) | 1 (≈ 2.96 µM) | 0.61 | > 3
5 | C[Si](C)(C)CCCC(O)(Cn1cncn1)c1ccc(Cl)c(Cl)c1 (configuration not stated) | > 3 | 1.94 | > 10
6 | C[Si](C)(C)CCCC(O)(Cn1cncn1)c1ccc(F)cc1F (configuration not stated) | 1 (≈ 2.95 µM) | 0.01 | 0.89
7 | C[Si](C)(C)CC(O)(Cn1cncn1)c1ccc(F)cc1 (configuration not stated) [SIMECONAZOLE] | 0.3 (≈ 1.02 µM) | 0.04 | 1.09
8 | COc1ccc(C(O)(CC[Si](C)(C)C)Cn2cncn2)cc1 (configuration not stated) | > 3 | > 1 | > 10
9 | C[Si](C)(C)CCCC(O)(Cn1cncn1)c1ccc(F)cc1 (configuration not stated) | 3 (≈ 9.33 µM) | 0.42 | > 3
10 | C[Si](C)(C)CCC(O)(Cn1cncn1)c1ccc(Cl)cc1 (configuration not stated) | 3 (≈ 9.26 µM) | > 1 | > 10
11 | C[Si](C)(C)CCCC(O)(Cn1cncn1)c1ccccc1 (configuration not stated) | 3 (≈ 9.89 µM) | > 1 | > 10
12 | Cc1ccc(C(O)(CC[Si](C)(C)C)Cn2cncn2)cc1 (configuration not stated) | > 3 | > 1 | > 10
13 | C[Si](C)(C)CCC(O)(Cn1cncn1)c1ccc(F)cc1 (configuration not stated) | 3 (≈ 9.76 µM) | > 1 | 10
14 | C[Si](C)(C)CCC(O)(Cn1cncn1)c1ccccc1 (configuration not stated) | 3 (≈ 10.4 µM) | > 1 | > 10

Reference: ChEMBL document CHEMBL3045336, “Synthesis of 1-triazolyl-4-trimethylsilyl-2-butanol and 1-triazolyl-5-trimethylsilyl-2-pentanol derivatives and an investigation of their fungicidal activities” (Chem Pharm Bull (Tokyo), 2003)
